Source: article PMC11906766 (Scientific Reports, 2025)

Assays:
[1] = target: T1, hMAO-B (Homo sapiens, UniProt P27338); test: hMAO-B inhibition assay; type: biochemical; conditions: for inhibition at 1 µM: read-out: hMAO-B Inhibition (%), at 1 µM
T1 sequence (P27338 1-520): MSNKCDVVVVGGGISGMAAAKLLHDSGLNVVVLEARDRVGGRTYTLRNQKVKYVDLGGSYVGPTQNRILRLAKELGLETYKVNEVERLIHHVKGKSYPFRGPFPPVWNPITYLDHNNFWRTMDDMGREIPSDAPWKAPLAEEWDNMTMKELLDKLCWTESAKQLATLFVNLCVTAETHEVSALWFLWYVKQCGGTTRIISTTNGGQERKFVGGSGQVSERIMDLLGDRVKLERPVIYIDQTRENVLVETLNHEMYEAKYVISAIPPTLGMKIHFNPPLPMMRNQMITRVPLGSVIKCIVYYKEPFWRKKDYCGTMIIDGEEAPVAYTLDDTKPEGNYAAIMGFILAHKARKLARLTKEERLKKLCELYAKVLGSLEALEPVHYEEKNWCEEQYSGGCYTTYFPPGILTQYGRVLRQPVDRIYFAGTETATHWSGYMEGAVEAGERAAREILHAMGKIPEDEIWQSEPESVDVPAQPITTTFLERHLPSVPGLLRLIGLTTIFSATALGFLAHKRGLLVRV

[2] = target: T2, hMAO-A (Homo sapiens, UniProt P21397); test: hMAO-A inhibition assay; type: biochemical
T2 sequence (P21397 1-527): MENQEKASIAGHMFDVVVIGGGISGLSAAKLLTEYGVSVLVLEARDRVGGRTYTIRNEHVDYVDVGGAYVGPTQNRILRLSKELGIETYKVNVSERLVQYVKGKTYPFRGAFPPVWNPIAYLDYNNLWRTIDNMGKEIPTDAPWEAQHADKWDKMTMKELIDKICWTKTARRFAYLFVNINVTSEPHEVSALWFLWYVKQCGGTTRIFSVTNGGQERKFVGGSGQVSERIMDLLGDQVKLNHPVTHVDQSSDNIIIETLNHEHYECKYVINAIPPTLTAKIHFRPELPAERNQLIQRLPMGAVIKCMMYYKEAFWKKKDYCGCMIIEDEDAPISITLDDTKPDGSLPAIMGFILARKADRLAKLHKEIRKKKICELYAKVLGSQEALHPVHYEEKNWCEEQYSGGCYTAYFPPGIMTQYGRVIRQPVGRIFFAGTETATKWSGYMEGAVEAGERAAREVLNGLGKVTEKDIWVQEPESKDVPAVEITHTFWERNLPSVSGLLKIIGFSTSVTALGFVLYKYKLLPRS

[3] = tested on: LPS-stimulated BV2 cells; test: NO, TNF-α and IL-1β production in LPS-stimulated BV2 microglial cells; type: cell-based; conditions: LPS 100 ng/mL, 24 h
In short: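 BV2 microglia were grown 48 h at 37 °C, then pre-treated with test compound for 6 h at 37 °C under 5% CO2, with 0.5% DMSO as vehicle. Medium was replaced by DMEM containing LPS 100 ng/mL (final) for 24 h at 37 °C. NO in the medium was measured with a nitric oxide assay kit; TNF-α and IL-1β by ELISA. Data are mean ± SD of ≥3 independent experiments, compared by Student's t-test.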

| Molecule | inhibition at 1 µM [1] | IC50 [2] | other results |
| --- | --- | --- | --- |
| COc1ccc(/C=C/C(=O)c2ccc[nH]2)cc1O [Compound 22, (E)−3-(3-hydroxy-4-methoxyphenyl)−1-(1H-pyrrol-2-yl)prop-2-en-1-one] | < 5% | > 40 µM | – |
| COc1ccc(/C=C/C(=O)c2ccc(C)o2)cc1O [Compound 21, (E)−3-(3-hydroxy-4-methoxyphenyl)−1-(5-methylfuran-2-yl)prop-2-en-1-one] | < 5% | > 40 µM | – |
| COc1ccc(/C=C/C(=O)c2ccc(Cl)s2)cc1OC [Compound 16, (E)−1-(5-chlorothiophen-2-yl)−3-(3,4-dimethoxyphenyl)prop-2-en-1-one] | 14.5% | > 40 µM | – |
| lipopolysaccharide [LPS] | – | – | level of IL-1β compared to the control group [3]: 30.4 fold; level of NO compared to the control group [3]: 11.4 fold; level of TNF-α compared to the control group [3]: 26.3 fold |
| COc1ccc(/C=C/C(=O)c2ccc(Br)s2)cc1OC [Compound 18, (E)−1-(5-bromothiophen-2-yl)−3-(3,4-dimethoxyphenyl)prop-2-en-1-one] | 12.3% | > 40 µM | – |
| COc1ccc(/C=C/C(=O)c2ccc(C)s2)cc1O [Compound 19, (E)−3-(3-hydroxy-4-methoxyphenyl)−1-(5-methylthiophen-2-yl)prop-2-en-1-one] | 28.2% | > 40 µM | – |
| COc1ccc(/C=C/C(=O)c2ccco2)cc1O [Compound 20, (E)−1-(furan-2-yl)−3-(3-hydroxy-4-methoxyphenyl)prop-2-en-1-one] | < 5% | > 40 µM | – |

The next lines start with results.

| inhibition at 1 µM [1] | IC50 [2] | Molecule | other results |
| --- | --- | --- | --- |
| 51.7% | > 40 µM | COc1ccc(/C=C/C(=O)c2cccs2)cc1 [Compound 9, (E)−3-(4-methoxyphenyl)−1-(thiophen-2-yl)prop-2-en-1-one] | – |
| 27% | > 40 µM | O=C(/C=C/c1ccc2ccccc2c1)c1cccs1 [Compound 8, (E)−3-(naphthalen-2-yl)−1-(thiophen-2-yl)prop-2-en-1-one] | – |
| 23.8% | > 40 µM | O=C(/C=C/c1ccccc1)c1cccs1 [Compound 2, (E)−3-phenyl-1-(thiophen-2-yl)prop-2-en-1-one] | IC50 [1]: 10.6 ± 1.4 µM; Selectivity Index (SI) ([1]; SI = IC50 (hMAO-A) / IC50 (hMAO-B)): > 3 |
| 16.6% | > 40 µM | COc1ccc(/C=C/C(=O)c2cccs2)cc1O [Compound 11, (E)−3-(3-hydroxy-4-methoxyphenyl)−1-(thiophen-2-yl)prop-2-en-1-one] | – |
| – | > 40 µM | O=C(C=Cc1ccccc1)c1ccccc1 [Compound 1, 1,3-diphenyl-2-propen-1-one, reference compound] | – |
| < 5% | > 40 µM | COc1ccc(/C=C/C(=O)c2cccs2)cc1OC [Compound 10, (E)−3-(3,4-dimethoxyphenyl)−1-(thiophen-2-yl)prop-2-en-1-one] | – |
